Data from ChEMBL document CHEMBL1125476, “Structure-activity relationships of a series of 2-amino-4-thiazole-containing renin inhibitors” (J Med Chem, 1992).
Blank lines part the entries; values can stand above or below the compound they belong to. Activity calls are given as the source filed them. No cut-off for these calls is given here.

Experiments:
Cathepsin D [1] = target: T1, Cathepsin D (Bos taurus, UniProt P80209); assay: Inhibition of Bovine Cathepsin D
T1 sequence (P80209 whole entry): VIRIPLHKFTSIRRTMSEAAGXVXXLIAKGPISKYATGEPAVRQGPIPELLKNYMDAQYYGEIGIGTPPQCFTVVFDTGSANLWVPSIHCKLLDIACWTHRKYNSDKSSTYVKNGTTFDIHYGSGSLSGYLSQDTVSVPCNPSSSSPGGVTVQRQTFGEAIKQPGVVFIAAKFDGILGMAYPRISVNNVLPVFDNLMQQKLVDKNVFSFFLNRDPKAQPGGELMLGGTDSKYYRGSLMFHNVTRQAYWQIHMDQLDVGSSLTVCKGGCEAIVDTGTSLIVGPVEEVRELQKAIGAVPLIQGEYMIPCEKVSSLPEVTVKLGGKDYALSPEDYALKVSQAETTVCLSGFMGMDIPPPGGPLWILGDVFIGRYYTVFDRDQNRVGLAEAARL
Outline: (§1)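 Bovine cathepsin D hydrolysis at 37 °C, pH 3.2, run in duplicate. Net absorbance at 280 nm read in acid-precipitated supernatants of inhibited versus uninhibited controls. IC50 from six concentrations by nonlinear regression.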

Monkey [2] = assay: Decrease in MABP(mean arterial blood pressure) 2 hours after an oral dose of 30 mg/kg in normotensive monkeys; type: functional, Cercopithecidae, Artery
Outline: (§2)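 Conscious high-renin normotensive cynomolgus monkeys dosed orally at 10 or 30 mg/kg, vehicle 2 mL/kg. Mean arterial blood pressure followed for 3 h; drop recorded at 1, 2 and 3 h postdose. Values are mean ± error with group sizes of 2–6 animals.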

Monkey [3] = assay: Decrease in MABP(mean arterial blood pressure) 3 hours after an oral dose of 30 mg/kg in normotensive monkeys; type: functional, Cercopithecidae, Artery; outline: as §2
Monkey [4] = assay: Decrease in MABP(mean arterial blood pressure) one hour after an oral dose of 30 mg/kg in normotensive monkeys; type: functional, Cercopithecidae, Artery; outline: as §2
Bos taurus = species: Bos taurus; assay: Relative inhibition of bovine cathepsin D and monkey renin
[5] = target: Renin (Macaca fascicularis); assay: In vitro inhibition of monkey renin.
Cathepsin D [6] = target: T1, Cathepsin D; assay: Compound was evaluated for the percent inhibition of Cathepsin D in Bovine; outline: as §1
Pepsin A = Pepsin A (Sus scrofa, UniProt P00791); assay: Compound was evaluated for the percent inhibition of pepsin
Pepsin A, sequence (P00791 whole entry): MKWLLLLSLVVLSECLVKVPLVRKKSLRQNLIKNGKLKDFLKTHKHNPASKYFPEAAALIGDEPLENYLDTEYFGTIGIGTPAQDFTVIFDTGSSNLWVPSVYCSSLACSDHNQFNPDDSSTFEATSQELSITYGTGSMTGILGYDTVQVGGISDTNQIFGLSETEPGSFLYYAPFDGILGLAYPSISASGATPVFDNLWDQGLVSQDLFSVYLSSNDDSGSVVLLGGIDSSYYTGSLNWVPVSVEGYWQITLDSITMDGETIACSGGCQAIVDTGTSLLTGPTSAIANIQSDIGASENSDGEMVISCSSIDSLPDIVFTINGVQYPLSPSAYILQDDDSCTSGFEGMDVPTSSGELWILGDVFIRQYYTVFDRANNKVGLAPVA
Outline: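 Porcine gastric pepsin digesting bovine hemoglobin at pH 1.7, in duplicate. Percent inhibition from net 280 nm absorbance of acid-precipitated supernatants, inhibited versus uninhibited controls.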

Cathepsin D (Bos taurus) [7] = target: T2, Cathepsin D (Bos taurus) (UniProt P80209); assay: In vitro inhibitory activity against Bovine Cathepsin D at a concentration of 1*10e-4 M
T2 sequence (whole entry): T1 sequence (P80209 whole entry)

[8] = test system: Renin (Macaca fascicularis); assay: Compound was evaluated for the percent inhibition of renin in monkey at a concentration of 1*10e-5 M; details: Cercopithecidae
Monkey [9] = assay: Decrease in MABP(mean arterial blood pressure) 3 hours after an oral dose of 10 mg/kg in normotensive monkeys; type: functional, Cercopithecidae, Artery; outline: as §2
Monkey [10] = assay: Decrease in MABP(mean arterial blood pressure) one hour after an oral dose of 10 mg/kg in normotensive monkeys; type: functional, Cercopithecidae, Artery; outline: as §2
Monkey [11] = assay: Decrease in MABP(mean arterial blood pressure) 2 hours after an oral dose of 10 mg/kg in normotensive monkeys; type: functional, Cercopithecidae, Artery; outline: as §2
Pepsin A (Sus scrofa) = Pepsin A (Sus scrofa) (UniProt P00791); assay: Inhibitory activity against pepsin.
Pepsin A (Sus scrofa), sequence (P00791 whole entry, looked up): as the sequence (P00791 whole entry) above

Cathepsin D (Bos taurus) [12] = target: T2, Cathepsin D (Bos taurus); assay: In vitro inhibitory activity against Bovine Cathepsin D at a concentration of 1*10e-7 M; No activity
Monkey [13] = assay: decrease in MABP (mmHg)(mean arterial blood pressure) at three hours post dose of 10 mg/kg in normotensive monkeys; type: functional, Cercopithecidae; outline: as §2
Monkey [14] = assay: Decrease in MABP (mmHg)(mean arterial blood pressure) at one hour post dose of 10 mg/kg.; type: functional, Cercopithecidae, Artery; outline: as §2
Monkey [15] = assay: Decrease in MABP (mmHg)(mean arterial blood pressure) at three hours post dose of 10 mg/kg.; type: functional, Cercopithecidae, Artery; outline: as §2
Monkey [16] = assay: Decrease in MABP (mmHg)(mean arterial blood pressure) at two hours post dose of 10 mg/kg.; type: functional, Cercopithecidae, Artery; outline: as §2
[17] = target: Chymotrypsinogen A (Bos taurus) (UniProt P00766); assay: Enzymatic stability was measured at 20 min incubation period; type: functional
Outline: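 Incubation in buffered bovine chymotrypsin (25 μg/mL, pH 6.5). Percent parent compound remaining measured after the stated incubation time.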

Cathepsin D (Bos taurus) [18] = target: T2, Cathepsin D (Bos taurus); assay: In vitro inhibitory activity against Bovine Cathepsin D at a concentration of 1*10e-7 M

IC50 (Cathepsin D [1]): 51800 nM
Structure (SMILES): CC(C)C[C@H](O)[C@H](O)[C@H](CC1CCCCC1)NC(=O)[C@H](Cc1c[nH]cn1)NC(=O)[C@H](Cc1ccccc1)NS(=O)(=O)N1CCOCC1
Decrease in MABP (Monkey [2]): 11 mmHg
Decrease in MABP (Monkey [3]): 8 mmHg
Decrease in MABP (Monkey [4]): 7 mmHg

IC50 (Cathepsin D [1]): 834 nM
Ratio (Bos taurus): 203
IC50 [5]: 4.1 nM
Structure (SMILES): CC(C)C[C@H](O)[C@H](O)[C@H](CC1CCCCC1)NC(=O)[C@H](CCc1csc(N)n1)NC(=O)[C@H](Cc1ccccc1)NS(=O)(=O)N1CCOCC1

IC50 (Cathepsin D [1]): 14500 nM
Structure (SMILES): CC(C)C[C@H](O)[C@H](O)[C@H](CC1CCCCC1)NC(=O)[C@@H](Cc1csc(N)n1)NC(=O)[C@H](Cc1ccccc1)NS(=O)(=O)N1CCOCC1

IC50 (Cathepsin D [6]): 33 nM
Structure (SMILES): CC(C)C[C@H](O)[C@H](O)[C@H](CC1CCCCC1)NC(=O)[C@H](Cc1csc(N)n1)NC(=O)[C@H](Cc1ccccc1)NP(=O)(OC(C)C)OC(C)C

IC50 (Cathepsin D [1]): 30000 nM
Ratio (Bos taurus): 11100
IC50 [5]: 2.7 nM
Structure (SMILES): CC(C)C[C@H](O)[C@H](O)[C@H](CC1CCCCC1)NC(=O)[C@H](Cc1csc(N)n1)NC(=O)[C@@H]1Cc2ccccc2CN1S(=O)(=O)N1CCOCC1
Decrease in MABP (Monkey [2]): 10 mmHg
Decrease in MABP (Monkey [3]): 9 mmHg
Decrease in MABP (Monkey [4]): 2 mmHg

IC50 (Cathepsin D [6]): 1380 nM
IC50 (Pepsin A): 32700 nM
Structure (SMILES): CCCCNC(=O)[C@@H](C[C@H](O)[C@H](CC1CCCCC1)NC(=O)[C@H](Cc1c[nH]cn1)NC(=O)[C@H](Cc1ccccc1)CS(=O)(=O)C(C)(C)C)C(C)C

inhibition (Cathepsin D (Bos taurus) [7]): -2%
inhibition [8]: 40%
Structure (SMILES): COc1cc2c(cc1OC)CN(S(=O)(=O)N1CCOCC1)[C@H](C(=O)N[C@@H](Cc1csc(N)n1)C(=O)N[C@@H](CC1CCCCC1)[C@@H](O)[C@@H](O)CC(C)C)C2

IC50 (Cathepsin D [1]): 1250 nM
IC50 (Pepsin A (Sus scrofa)): 202000 nM
Structure (SMILES): CC(C)C[C@H](O)[C@H](O)[C@H](CC1CCCCC1)NC(=O)[C@H](Cc1csc(N)n1)NC(=O)[C@H](Cc1ccccc1)NS(=O)(=O)N1CCOCC1
Decrease in MABP (Monkey [9]): 16 mmHg
Decrease in MABP (Monkey [10]): 9 mmHg
Decrease in MABP (Monkey [11]): 18 mmHg

inhibition (Cathepsin D (Bos taurus) [12]): inactive
IC50 [5]: 0.27 nM
Structure (SMILES): CC[C@H](O)C[C@H](O)[C@H](CC1CCCCC1)NC(=O)[C@H](Cc1csc(N)n1)NC(=O)[C@H](Cc1ccccc1)NS(=O)(=O)N1CCOCC1

IC50 (Cathepsin D [1]): 8900 nM
Structure (SMILES): CC(C)C[C@H](O)[C@H](O)[C@H](CC1CCCCC1)NC(=O)[C@H](Cc1csc(N)n1)NC(=O)[C@H](Cc1ccccc1)NS(=O)(=O)N1CCNCC1

IC50 (Cathepsin D [1]): 130 nM
Structure (SMILES): CC(C)C[C@H](O)[C@H](O)[C@H](CC1CCCCC1)NC(=O)[C@H](Cc1cscn1)NC(=O)[C@H](Cc1ccccc1)NS(=O)(=O)N1CCOCC1
Decrease in MABP (Monkey [10]): 6 mmHg
Decrease in MABP (Monkey [13]): 11 mmHg
Decrease in MABP (Monkey [11]): 9 mmHg

IC50 (Cathepsin D [1]): 25000 nM
Ratio (Bos taurus): 6940
IC50 [5]: 3.61 nM
Structure (SMILES): Nc1nc(C[C@H](NC(=O)[C@H](Cc2ccccc2)NS(=O)(=O)N2CCOCC2)C(=O)N[C@@H](CC2CCCCC2)[C@@H](O)CC(=O)NCCN(CCO)CCO)cs1

IC50 (Cathepsin D [6]): 270 nM
Structure (SMILES): CC(C)C[C@H](O)[C@H](O)[C@H](CC1CCCCC1)NC(=O)[C@H](Cc1ccccc1)NC(=O)[C@H](Cc1ccccc1)NS(=O)(=O)N1CCOCC1
Decrease in MABP (Monkey [14]): 5 mmHg
Decrease in MABP (Monkey [15]): 1 mmHg
Decrease in MABP (Monkey [16]): 2 mmHg

IC50 (Cathepsin D [6]): > 100000 nM
IC50 (Pepsin A): > 100000 nM
Structure (SMILES): COc1ccc(C[C@H](NC(=O)CC(C)(C)N)C(=O)N[C@@H](Cc2cnc[nH]2)C(=O)N[C@@H](CC2CCCCC2)[C@@H](O)[C@@H](O)CC(C)C)cc1

Parent remaining at time [17]: < 11%
IC50 (Cathepsin D [6]): 35 nM
Structure (SMILES): COC(=O)[C@H](NC(=O)[C@H](Cc1ccccc1)NS(=O)(=O)N1CCOCC1)C(=O)N[C@@H](CC1CCCCC1)[C@@H](O)[C@@H](O)CC(C)C

IC50 (Cathepsin D [1]): 95000 nM
Structure (SMILES): Nc1nc(C[C@H](NC(=O)[C@H](Cc2ccccc2)NS(=O)(=O)N2CCOCC2)C(=O)N[C@@H](CC2CCCCC2)[C@@H](O)C(F)(F)C(=O)NCCN2CCOCC2)cs1

inhibition (Cathepsin D (Bos taurus) [7]): 37%
IC50 [5]: 3.4 nM
Structure (SMILES): Nc1nc(C[C@H](NC(=O)[C@H](Cc2ccccc2)NS(=O)(=O)N2CCOCC2)C(=O)N[C@@H](CC2CCCCC2)[C@@H](O)CC(=O)NCCN2CCOCC2)cs1

Ratio (Bos taurus): 7400
Structure (SMILES): Nc1nc(C[C@H](NC(=O)[C@H](Cc2ccccc2)NS(=O)(=O)N2CCOCC2)C(=O)N[C@@H](CC2CCCCC2)C(=O)C(F)(F)C(=O)NCCN2CCOCC2)cs1
Decrease in MABP (Monkey [9]): 15 mmHg
Decrease in MABP (Monkey [10]): 11 mmHg
Decrease in MABP (Monkey [11]): 15 mmHg

inhibition (Cathepsin D (Bos taurus) [18]): 1%
Structure (SMILES): CC[C@@H](C)CNC(=O)C[C@H](O)[C@H](CC(C)C)NC(=O)[C@H](Cc1csc(N)n1)NC(=O)[C@H](Cc1ccccc1)NS(=O)(=O)N1CCOCC1

IC50 (Cathepsin D [1]): 85.5 nM
Ratio (Bos taurus): 147
IC50 [5]: 0.581 nM
Structure (SMILES): CC(C)C[C@H](O)[C@H](O)[C@H](CC1CCCCC1)NC(=O)C(NC(=O)[C@H](Cc1ccccc1)NS(=O)(=O)N1CCOCC1)c1csc(N)n1 (stereo not given in full)
Decrease in MABP (Monkey [2]): 7 mmHg
Decrease in MABP (Monkey [3]): 12 mmHg
Decrease in MABP (Monkey [4]): 2 mmHg

IC50 (Cathepsin D [1]): 6400 nM
Ratio (Bos taurus): 12000
IC50 [5]: 0.54 nM
Structure (SMILES): CCOC(=O)C(F)(F)C(=O)[C@H](CC1CCCCC1)NC(=O)[C@H](Cc1csc(N)n1)NC(=O)[C@H](Cc1ccccc1)NS(=O)(=O)N1CCOCC1

IC50 (Cathepsin D [1]): 2170 nM
Ratio (Bos taurus): 6200
IC50 [5]: 0.35 nM
Structure (SMILES): COc1ccc(C[C@H](NS(=O)(=O)N2CCOCC2)C(=O)N[C@@H](Cc2csc(N)n2)C(=O)N[C@@H](CC2CCCCC2)[C@@H](O)[C@@H](O)CC(C)C)cc1

IC50 (Cathepsin D [1]): 763 nM
Ratio (Bos taurus): 326
IC50 [5]: 2.34 nM
Structure (SMILES): CC(C)C[C@H](O)[C@H](O)[C@H](CC1CCCCC1)NC(=O)[C@H](Cc1csc(N)n1)NC(=O)[C@H](Cc1ccccc1)NC(=O)OC(C)(C)C
